Experimental data reported in ChEMBL document CHEMBL4392827, “Tryptamine derivatives disarm colistin resistance in polymyxin-resistant gram-negative bacteria” (Bioorg Med Chem, 2019).

Assays:
Acinetobacter baumannii [1] = assay: Potentiation of colistin-induced antimicrobial activity against colistin-resistant Acinetobacter baumannii isolate 3942 assessed as fold reduction in colistin MIC at 30 uM incubated for 2 to 24 hrs under shaking condition in presence of 0.001% triton X-100 by broth microdilution assay; type: functional
Acinetobacter baumannii [2] = assay: Potentiation of colistin-induced antimicrobial activity against colistin-resistant Acinetobacter baumannii isolate 4112 assessed as fold reduction in colistin MIC at 60 uM after 18 hrs by broth microdilution assay; type: functional
Outline: (§1)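 Checkerboard-style resensitization following adapted CLSI broth microdilution. Bacteria were grown 4–6 h in CAMHB and subcultured to 5×10^5 CFU/mL. Adjuvant was added from DMSO stock and held constant while colistin was serially diluted in the dosed subculture. Plates were incubated stationary at 37°C for 18 h, then MICs were read. Fold reduction was taken relative to the colistin MIC without adjuvant.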

Klebsiella pneumoniae [3] = assay: Potentiation of colistin-induced antimicrobial activity against colistin-resistant Klebsiella pneumoniae isolate C3 assessed as fold reduction in colistin MIC at 5 uM after 18 hrs by broth microdilution assay; type: functional
Outline: (§2)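 CLSI-adapted broth microdilution. Bacteria were grown 4–6 h in cation-adjusted Mueller-Hinton broth and subcultured to 5 ×10^5 CFU/mL. The subculture was dosed with adjuvant from DMSO stock at a constant final concentration, then colistin was added and serially diluted across wells. Plates were incubated stationary at 37°C for 18 h and the MIC recorded. Fold reduction is relative to the colistin MIC without adjuvant.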

Acinetobacter baumannii [4] = assay: Potentiation of colistin-induced antimicrobial activity against colistin-resistant Acinetobacter baumannii isolate 3942 assessed as fold reduction in colistin MIC at 60 uM after 18 hrs by broth microdilution assay; type: functional; outline: as §1
Klebsiella pneumoniae [5] = assay: Potentiation of colistin-induced antimicrobial activity against colistin-resistant Klebsiella pneumoniae B9 assessed as fold reduction in colistin MIC at 60 uM after 18 hrs by broth microdilution assay; type: functional; outline: as §1
Acinetobacter baumannii [6] = assay: Toxicity in Acinetobacter baumannii ATCC 17978 expressing mcr1 gene after 18 hrs by broth microdilution assay; type: organism-based
Outline: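 Single-agent MIC per CLSI broth microdilution. Cells from a 4–6 h culture in cation-adjusted Mueller-Hinton broth adjusted to 5 ×10^5 CFU/mL. Compound (DMSO stock) added to 200 μM top concentration and twofold serially diluted six times, with an untreated control row. Plates sealed and incubated stationary at 37°C for 18 h before MIC read.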

Acinetobacter baumannii [7] = assay: Potentiation of colistin-induced antimicrobial activity against colistin-resistant Acinetobacter baumannii isolate 3942 assessed as fold reduction in colistin MIC at 20 uM after 18 hrs by broth microdilution assay; type: functional; outline: as §2
Acinetobacter baumannii [8] = assay: Potentiation of colistin-induced antimicrobial activity against colistin-resistant Acinetobacter baumannii isolate 3942 assessed as fold reduction in colistin MIC at 40 uM after 18 hrs by broth microdilution assay; type: functional; outline: as §2
Acinetobacter baumannii [9] = assay: Potentiation of colistin-induced antimicrobial activity against colistin-resistant Acinetobacter baumannii isolate 3942 assessed as fold reduction in colistin MIC at 50 uM after 18 hrs by broth microdilution assay; type: functional; outline: as §2
Klebsiella pneumoniae [10] = assay: Potentiation of colistin-induced antimicrobial activity against colistin-resistant Klebsiella pneumoniae isolate C3 assessed as fold reduction in colistin MIC at 50 uM after 18 hrs by broth microdilution assay; type: functional; outline: as §2
Acinetobacter baumannii [11] = assay: Potentiation of colistin-induced antimicrobial activity against colistin-resistant Acinetobacter baumannii isolate 3942 assessed as fold reduction in colistin MIC at 15 uM after 18 hrs by broth microdilution assay; type: functional; outline: as §2
Klebsiella pneumoniae [12] = assay: Potentiation of colistin-induced antimicrobial activity against colistin-resistant Klebsiella pneumoniae isolate C3 assessed as fold reduction in colistin MIC at 60 uM after 18 hrs by broth microdilution assay; type: functional; outline: as §1
Acinetobacter baumannii [13] = assay: Potentiation of colistin-induced antimicrobial activity against colistin-resistant Acinetobacter baumannii isolate 3942 assessed as fold reduction in colistin MIC at 60 uM incubated for 2 to 24 hrs under shaking condition in presence of 0.001% triton X-100 by broth microdilution assay; type: functional
Escherichia coli = assay: Potentiation of colistin-induced antimicrobial activity against Escherichia coli ATCC 25922 assessed as fold reduction in colistin MIC at 60 uM after 18 hrs by broth microdilution assay; type: functional
Outline: (§3)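 Bacteria grown 4–6 h in cation-adjusted Mueller-Hinton broth and diluted to 5 ×10^5 CFU/mL. Adjuvant from DMSO stock held at fixed 60 μM while colistin is twofold serially diluted in the same adjuvant-dosed broth. Plates sealed and kept stationary at 37°C for 18 h. Colistin MIC read and fold reduction taken relative to colistin alone.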

Klebsiella pneumoniae [14] = assay: Potentiation of colistin-induced antimicrobial activity against colistin-resistant Klebsiella pneumoniae isolate C3 assessed as fold reduction in colistin MIC at 30 uM after 18 hrs by broth microdilution assay; type: functional; outline: as §2
Klebsiella pneumoniae [15] = assay: Potentiation of colistin-induced antimicrobial activity against Klebsiella pneumoniae ATCC BAA-2146 expressing NDM1 gene assessed as fold reduction in colistin MIC at 60 uM after 18 hrs by broth microdilution assay; type: functional; outline: as §3
Klebsiella pneumoniae [16] = assay: Potentiation of colistin-induced antimicrobial activity against colistin-resistant Klebsiella pneumoniae isolate C3 assessed as fold reduction in colistin MIC at 60 uM incubated for 2 to 24 hrs under shaking condition in presence of 0.001% triton X-100 by broth microdilution assay; type: functional

For O=C(NCc1c[nH]c2ccccc12)c1cc(Br)c(Br)[nH]1, which “fold change (FC)” value (Acinetobacter baumannii [1]) is on record?
The value was 128.

What about the “fold change (FC)” value (Acinetobacter baumannii [2]) of the same compound?
Its value is 2048.

And the “fold change (FC)” value (Klebsiella pneumoniae [3])?
The value was 4.

What about the “fold change (FC)” value (Acinetobacter baumannii [4]) of the same compound?
The value was 2048.

And the “fold change (FC)” value (Klebsiella pneumoniae [5])?
Its value is 2048.

What about the MIC (Acinetobacter baumannii [6]) of the same compound?
The MIC was > 200 µM.

What about the “fold change (FC)” value (Acinetobacter baumannii [7]) of the same compound?
The value was 16.

What about the “fold change (FC)” value (Acinetobacter baumannii [8]) of the same compound?
Its value is 256.

And the “fold change (FC)” value (Acinetobacter baumannii [9])?
The value was 512.

And the “fold change (FC)” value (Klebsiella pneumoniae [10])?
The value was 512.

And the “fold change (FC)” value (Acinetobacter baumannii [11])?
Its value is 8.

What about the “fold change (FC)” value (Klebsiella pneumoniae [12]) of the same compound?
The value was 2048.

What about the “fold change (FC)” value (Acinetobacter baumannii [13]) of the same compound?
The value was 1024.

What about the “fold change (FC)” value (Escherichia coli) of the same compound?
The value was 4.

What about the “fold change (FC)” value (Klebsiella pneumoniae [14]) of the same compound?
Its value is 128.

And the “fold change (FC)” value (Klebsiella pneumoniae [15])?
Its value is 0.

And the “fold change (FC)” value (Klebsiella pneumoniae [16])?
The value was 2048.
